# Only some compounds are listed: those with a hit (about 1.2% of all), similar ones and a draw of the others.
# CAL PDZ FP-1 – inhibitors of human CAL PDZ peptide binding; Q9HD26; purified CAL PDZ, TMR-peptide fluorescence polarization, 1 h; inhibition, % at 20 µM; 330,000 compounds, 0.02% hits;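 active = highest replicate inhibition of at least 40%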;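 note: plate controls were DMSO neutral control wells for no effect and unlabeled competitor peptide control wells for full effect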
#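 Test system: tagged CAL PDZ domain / Buffer or medium: sodium phosphate/NaCl buffer pH 7.4 with TCEP, IgG, Thesit / Reagent: TMR-labelled reporter peptide T*-PRC34 bound in PDZ groove / Compound dosing: single point, 20 µM / Schedule: 1 h incubation at room temperature before polarization reading / Technique: fluorescence polarization (mP) / Benchmarks: unlabelled peptide, DMSO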
# CAL PDZ FP-2 – inhibitors of human CAL PDZ peptide binding; purified CAL PDZ, TMR-peptide fluorescence polarization, 1 h; 300,000 compounds, 0.92% hits; inhibition, % at 24.9 µM; Q9HD26;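 active = mean inhibition of at least 30% with at least half of replicates also reaching 30%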;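 note: 0% = DMSO neutral control and 100% = excess unlabeled competitor peptide PRC23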
# CaV13 ICDI inh – Primary screen for inhibitors of IQ motif and Ca2+-dependent inactivation inhibitor domain binding in CACNA1D, Förster resonance energy transfer in living cells, …; HEK cells, CFP/YFP FRET ICDI-IQ, plate reader, 10 min; percent FRET-ratio fall versus neutral wells; inhibition, % at 12.3 µM; 340,000 compounds, 0.098% hits;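 active = mean replicate inhibition of at least 30% and at least 1% of replicates passing that level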;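 note: 0% = median of the neutral control wells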
# ARNT-TACC3 inh – ARNT/TACC3 interaction disruption; Q9Y6A5; AlphaScreen His-ARNT PAS-B/GST-TACC3 binding, luminescence; TACC3 fragment carries E629A point mutation; inhibition, % at 9.99 µM; 390,000 compounds, 0.66% hits; AID 623870;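 active = mean inhibition of replicates at least 50% and at least half of replicates each reaching 50%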;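 note: 0% = complete ARNT plus TACC3 wells and 100% = ARNT alone without TACC3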
# Starred values were filed as active, the others as inactive; x = no result given; + = active, no number.
SMILES,CAL PDZ FP-1,CAL PDZ FP-2,CaV13 ICDI inh,ARNT-TACC3 inh
Cc1[nH]n(-c2nc(-c3ccccc3F)cc(=O)[nH]2)c(=O)c1CCO,-1,9,-6,45*
O=C(Oc1ccccc1)N1CCOCC1,13,74*,-5,10
C[C@@H]1CCCCO[C@H](CN(C)C(=O)Nc2ccc(F)cc2)[C@H](C)CN([C@@H](C)CO)C(=O)c2cc(NC(=O)Nc3ccc4c(c3)OCO4)ccc2O1,x,x,x,5
C[C@@H]1CCCCO[C@H](CN(C)Cc2ccc(C(=O)O)cc2)[C@H](C)CN([C@H](C)CO)C(=O)c2cc(NS(=O)(=O)c3ccc(F)cc3)ccc2O1,x,x,x,-6
CCN1/C(=C\C=C2\C(=O)N(C)C(=S)N2C)Sc2ccccc21,0,-3,-5,x
Cc1nnc(SCC(=O)Nc2ccc3c(c2)OCCO3)n1N,-1,-6,-6,1
C/C=C/c1cnc2c(c1)C(=O)N([C@H](C)CO)C[C@@H](C)[C@H](CN(C)S(=O)(=O)c1cn(C)cn1)O2,x,x,x,-4
O=C1CNC(=S)N1c1nc(-c2ccccc2)cs1,-2,4,-5,-5
C=CCNC(=S)NNC(=O)c1cccn(Cc2cccc(Cl)c2)c1=O,0,x,x,x
Oc1ccccc1/C=N/Nc1ccccc1,-2,-2,-18,10
Cc1cccc(N(CC(=O)NCc2ccc3c(c2)OCO3)C(=O)CCC(=O)Nc2ccccn2)c1C,-1,92*,0,1
CCOC(=O)C1=CN(CC2CCCO2)C=C(C(=O)OCC)C1c1ccccc1C(F)(F)F (stereo not drawn),-5,x,76*,-6
C[C@H]1CN([C@@H](C)CO)C(=O)Cc2cc(NC(=O)Cn3cnnn3)ccc2O[C@@H]1CN(C)Cc1ccc(Cl)c(Cl)c1,x,x,x,-8
CCOc1ccc(NC(=O)CCNC(=O)c2ccco2)cc1,1,57*,-3,4
Cc1cc(C)c(S(=O)(=O)/N=C2/C=C(SCC(=O)O)C(=O)c3ccccc32)cc1C,18,-1,x,74*
C=CCn1c(Cc2cccc3ccccc23)n[nH]c1=S,1,-4,-4,10
COC(=O)c1ccc(CSc2ccc3nnc(-c4ccc(F)cc4)n3n2)o1,-4,-4,-5,x
CCn1ncc(Br)c1C(=O)Nc1cc(C)on1,-1,41*,-6,-5
O=C1CNC(=S)N1CCCn1ccnc1,-2,1,-6,60*
C[C@H](CO)N1C[C@H](C)[C@H](CN(C)Cc2ccc(C(=O)O)cc2)Oc2ccc(NC(=O)C3CC3)cc2CC1=O,x,x,x,-8
C[C@H](CO)N1C[C@H](C)[C@H](CN(C)Cc2ccc(C(F)(F)F)cc2)Oc2c(NC(=O)NC3CCCCC3)cccc2C1=O,x,x,x,-7
COc1ccc(CN(C)C[C@@H]2OCCCC[C@H](C)Oc3ccc(NC(=O)Nc4ccc(F)cc4)cc3C(=O)N([C@@H](C)CO)C[C@H]2C)cc1,x,x,x,6
COc1ccc(NC(=O)CSc2c(C)nn(-c3nnc(C)c(=O)[nH]3)c2C)cc1,-2,0,x,60*
CCCc1cn(CC[C@H]2CC[C@@H](NC(=O)Nc3ccc4c(c3)OCO4)[C@H](CO)O2)nn1,x,x,x,-1
Cc1c(C)c2ccc(OC(C)C(=O)NCCCn3ccnc3)c(C)c2oc1=O (stereo not drawn),0,71*,-2,6
SMILES,CAL PDZ FP-1,CAL PDZ FP-2,CaV13 ICDI inh,ARNT-TACC3 inh
COc1ccc(S(=O)(=O)N(C)C[C@@H]2OCCCC[C@H](C)Oc3ccc(NC(=O)c4ccncc4)cc3C(=O)N([C@H](C)CO)C[C@H]2C)cc1,x,x,x,1
CN1CCN(C(=O)c2cc3c(c(-c4cccc(-c5cccc(F)c5)c4)n2)[C@@H](CCO)N(S(=O)C(C)(C)C)C3)CC1 (stereo partly drawn),x,x,x,-6
COc1ccc(-c2nc(CN3CCC(C(=O)NC4CCCC4)CC3)c(C)o2)cc1OC,-3,0,-16,-1
O=C(NC[C@H]1[C@H](c2ccccc2)[C@H](CO)N1C(=O)Cc1ccncc1)C1CCC1,x,x,x,-1
CCOc1ccccc1NC(=O)C1CCN(C(=O)Cc2ccccc2)CC1,9,56*,-2,25
CSCCC1NC(=O)C(C(C)=NNC(N)=O)=C1O (stereo not drawn),0,0,-7,74*
CC(=O)Nc1ccc(NC(=O)C(C)N(C)CC(=O)Nc2ccccc2Br)cc1 (stereo not drawn),-2,33*,-3,-9
Cc1sc2nc(CN3CCN(c4ccc(O)cc4)CC3)[nH]c(=O)c2c1C,1,45*,-8,-2
COCCN(C(=O)CSc1nnc(-c2ccccc2F)n1C)c1c(N)n(Cc2ccccc2)c(=O)[nH]c1=O,-1,45*,-5,-2
COCCCn1c(SC(C)C(=O)Nc2c(C)n(C)n(-c3ccccc3)c2=O)n[nH]c1=O (stereo not drawn),0,43*,-6,-9
Nc1nc(N)nc(-c2ccccn2)n1,x,-1,-5,64*
CC(=O)Nc1ccc(S(=O)(=O)NCCC(=O)Nc2cc(C)ccn2)cc1,-1,30*,-7,-3
Cc1noc(C)c1S(=O)(=O)Nc1ccc2c(c1)C(=O)N([C@@H](C)CO)C[C@@H](C)[C@@H](CN(C)C(=O)NC(C)C)O2,x,x,x,-8
CN1C(=O)c2oc3ccccc3c(=O)c2C1c1ccncc1 (stereo not drawn),-1,-2,x,93*
CS(=O)(=O)Oc1ccc(Br)c2cccnc12,-1,74*,-4,-15
Nc1ccc(Br)c2cccnc12,-1,-1,-2,49*
C[C@H]1CN([C@@H](C)CO)C(=O)c2cccc(NS(=O)(=O)c3cccs3)c2O[C@H]1CN(C)CC1CC1,x,x,x,-6
CCCn1nnnc1NCc1cccc(Cl)c1,-7,80*,0,-6
COCCCn1c(=O)c2sccc2n2c(CCCC(=O)NCc3cccc(OC)c3)nnc12,-1,47*,-2,9
COc1ccc(C)cc1-n1c(=O)c2ccccc2c2ccccc2c1=O,-1,+,x,-12
O=C(Nc1ccc(Cl)cc1)N1CCc2ccccc2C1,-1,43*,-9,-1
COc1cc([N+](=O)[O-])cc(/C=N/NC(=O)c2cncc(Br)c2)c1O,-1,3,-16,69*
Cc1ccsc1CN(C)C(=O)C1CCC(=O)N(CCc2cccc(F)c2)C1 (stereo not drawn),0,-2,-3,-3
C[C@@H]1CN([C@@H](C)CO)C(=O)c2cc(NS(=O)(=O)c3cn(C)cn3)ccc2O[C@@H](C)CCCCO[C@H]1CN(C)C(=O)CCCN(C)C,x,x,x,-21
COc1ccc(C(=O)O)cc1S(=O)(=O)N1CCCc2ccccc21,-5,-3,-4,11*
SMILES,CAL PDZ FP-1,CAL PDZ FP-2,CaV13 ICDI inh,ARNT-TACC3 inh
Cc1ccc(N2CCN(S(=O)(=O)c3ccc(-n4cnnn4)cc3)CC2)c(C)c1,0,79*,-3,-1
COCC(=O)Nc1ccc2c(c1)C(=O)N(C)C[C@H](OC)[C@@H](C)CN(Cc1cncnc1)[C@@H](C)CO2,x,x,x,-1
CC(C)c1nnc(NC(=O)CCCC(=O)O)s1,0,-1,x,-5
O=C(CN1C(=O)NC2NC(=O)NC21)NC1CCCCC1 (stereo not drawn),-5,39*,-4,-1
O=C(NC1=C(Nc2ccc(F)cc2)C(=O)c2ccccc2C1=O)c1ccc(Cl)cc1,-2,70*,-5,5
C[C@@H]1CN([C@H](C)CO)C(=O)Cc2cc(NC(=O)CCCCCC(=O)Nc3ccccc3N)ccc2O[C@H]1CN(C)C(=O)Nc1ccc(C(F)(F)F)cc1,x,x,x,0

# Bioassay records as filed in PubChem.
